The record followed here is ChEMBL document CHEMBL1151755, “Crystal structure of the peroxisome proliferator-activated receptor gamma (PPARgamma) ligand binding domain complexed with a novel partial agonist: a new region of the hydrophobic pocket could be exploited for drug design” (J Med Chem, 2008).

The target in assay [1] is T1, Peroxisome proliferator-activated receptor alpha (Homo sapiens) (UniProt Q07869).
T1 sequence (whole entry): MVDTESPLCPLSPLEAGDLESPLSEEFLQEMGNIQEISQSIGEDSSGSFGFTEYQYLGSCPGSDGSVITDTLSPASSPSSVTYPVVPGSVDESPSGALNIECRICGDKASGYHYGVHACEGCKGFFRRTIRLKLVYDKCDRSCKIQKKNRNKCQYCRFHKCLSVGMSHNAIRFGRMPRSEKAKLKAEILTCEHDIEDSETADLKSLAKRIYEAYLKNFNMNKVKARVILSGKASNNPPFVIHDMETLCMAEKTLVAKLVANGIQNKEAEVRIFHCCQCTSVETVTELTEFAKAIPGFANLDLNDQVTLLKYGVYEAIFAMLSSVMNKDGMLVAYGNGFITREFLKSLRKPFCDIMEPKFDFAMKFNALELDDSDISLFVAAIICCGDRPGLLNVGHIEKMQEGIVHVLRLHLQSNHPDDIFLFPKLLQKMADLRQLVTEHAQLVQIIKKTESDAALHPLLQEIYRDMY
Kind of assay: Agonist activity at human PPARalpha ligand binding domain expressed in human Hep G2 cells co-transfected with Gal4-DBD by luciferase reporter gene assay. The class given is cell-based. The note with it: HepG2. In outline: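 Gal4-LBD fusion vector (50 ng) was co-transfected with pGal4UAS-luciferase (100 ng) and pCMVβ β-galactosidase normalizer (300 ng) into HepG2 cells by calcium phosphate for 4 h. Cells were washed, then given serum-free DMEM/F-12 with ligand or 0.1% ethanol vehicle for 20 h. Luciferase was normalized to β-galactosidase.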
On the technique in general: In a reporter assay the amount or activity of a reporter protein is the signal.

The target in assay [2] is T2, Peroxisome proliferator-activated receptor alpha (Mus musculus) (UniProt P23204).
T2 sequence (whole entry): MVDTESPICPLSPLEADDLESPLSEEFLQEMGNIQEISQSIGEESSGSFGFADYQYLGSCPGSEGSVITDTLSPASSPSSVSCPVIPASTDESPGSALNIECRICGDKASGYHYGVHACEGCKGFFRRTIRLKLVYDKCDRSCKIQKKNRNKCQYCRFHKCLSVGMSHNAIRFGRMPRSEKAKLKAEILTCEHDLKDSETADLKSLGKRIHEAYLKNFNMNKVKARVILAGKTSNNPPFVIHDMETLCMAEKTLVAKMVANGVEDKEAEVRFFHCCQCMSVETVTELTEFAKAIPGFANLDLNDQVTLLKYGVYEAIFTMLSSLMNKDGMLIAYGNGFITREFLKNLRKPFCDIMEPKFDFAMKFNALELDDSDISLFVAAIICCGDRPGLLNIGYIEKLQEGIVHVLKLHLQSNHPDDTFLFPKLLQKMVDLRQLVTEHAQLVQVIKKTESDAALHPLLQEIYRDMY
The experiment in a line: (§1) Agonist activity at mouse PPARalpha ligand binding domain expressed in human Hep G2 cells co-transfected with Gal4-DBD by luciferase reporter gene assay. Format: cell-based. The note with it: HepG2.

For assay [3], the target named is T3, Oxysterols receptor LXR-alpha (Homo sapiens) (UniProt Q13133).
T3 sequence (whole entry): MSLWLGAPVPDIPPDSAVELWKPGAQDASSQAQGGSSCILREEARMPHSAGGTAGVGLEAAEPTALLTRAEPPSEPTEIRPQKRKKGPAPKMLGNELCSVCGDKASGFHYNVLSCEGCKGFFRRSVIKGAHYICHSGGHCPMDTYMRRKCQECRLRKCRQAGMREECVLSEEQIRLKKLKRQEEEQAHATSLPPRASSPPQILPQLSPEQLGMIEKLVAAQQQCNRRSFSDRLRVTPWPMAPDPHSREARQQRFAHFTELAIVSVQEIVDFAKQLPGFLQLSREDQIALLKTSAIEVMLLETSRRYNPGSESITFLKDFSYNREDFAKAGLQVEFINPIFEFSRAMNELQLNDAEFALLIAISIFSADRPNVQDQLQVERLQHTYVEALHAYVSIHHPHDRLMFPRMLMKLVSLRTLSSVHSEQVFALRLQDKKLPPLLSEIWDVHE
The experiment in a line: Increase in transcriptional activity of LXRalpha ligand binding domain expressed in human Hep G2 cells co-transfected with Gal4-DBD by luciferase reporter gene assay. The note with it: HepG2. The class given is cell-based. In outline: (§2)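 HepG2 cells transfected for 4 h by calcium phosphate coprecipitation with 100 ng pGal4UAS-luciferase, 50 ng Gal4-LBD receptor vector and 300 ng CMV-β-galactosidase plasmid for normalization. Cells were washed in PBS, then refed with serum-free DMEM/F-12 containing penicillin/streptomycin and compound or 0.1% ethanol vehicle for 20 h. Luciferase read-out was normalized to β-galactosidase. Experiments were repeated at least three times.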

A further assay concerns HepG2. The experiment in a line: Increase in transcriptional activity of ROR ligand binding domain expressed in human Hep G2 cells co-transfected with Gal4-DBD by luciferase reporter gene assay. The class given is cell-based. In outline: as §2
Assay [4] addresses T4, Peroxisome proliferator-activated receptor alpha (Mus musculus, UniProt P23204).
T4 sequence (P23204 whole entry): T2 sequence (whole entry)
Described as §1. The class given is cell-based, HepG2.

Structures are written as SMILES. The source made the active and inactive calls. The calls are words filed in the database; no cut-off is given here.

Turning to `O=C(O)[C@@H](Cc1ccccc1)Oc1ccc(-c2ccccc2)cc1`, the result in assay [1] and in assay [2] was inactive.
The term EC50 denotes the concentration at which the effect is half-maximal. A low value points to greater potency. Regarding `O=C(O)[C@H](Cc1ccccc1)Oc1ccc(-c2ccccc2)cc1`, the result (in assay [3]; with HepG2) was inactive. Further, in assay [4], the EC50 came to 260 nM.
